Laboratory results from ChEMBL document CHEMBL3232763, “Synthesis of 6-cinnamoyl-2H-benzo[b][1,4]oxazin-3(4H)-ones and their effects on A549 lung cancer cell growth” (Eur J Med Chem, 2014).
Active and inactive are the calls of the source. No cut-off for these calls is given here.

How the values were obtained:
A549 [1] = assay: Cytotoxicity against human A549 cells assessed as change in cell morphology at 5 uM after 48 hrs by phase contrast microscopic analysis; format: functional, cell-based
Procedure, shortened: (§1)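 A549 cells (RPMI-1640, 10% bovine calf serum, 37 °C, 5% CO2) treated with compound at 5 µM or 0.1% DMSO control for 24 h or 48 h; morphology and cell density inspected by phase contrast microscopy.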

A549 [2] = assay: Cytotoxicity against human A549 cells assessed as decrease in cell density at 5 uM after 24 to 48 hrs by phase contrast microscopic analysis; format: functional, cell-based; procedure, shortened: as §1
A549 [3] = assay: Cytotoxicity against human A549 cells assessed as growth inhibition measured at 48 hrs by SRB assay; format: functional, cell-based; settings: for IC50: A549, 48 h
Procedure, shortened: (§2)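 Sulforhodamine B assay: A549 cells seeded in 96-well plates, exposed 48 h to 1, 5 or 10 µM or 0.1% DMSO; survival expressed relative to DMSO-treated cells; triplicate assays, mean ± SE (n = 3); IC50 at 48 h derived.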

A549 [4] = assay: Induction of autophagy in human A549 cells assessed as increase in acidic vesicles accumulation at 5 uM after 48 hrs by acridine orange staining-based fluorescence microscopic analysis; format: functional, cell-based
Procedure, shortened: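 A549 cells treated 48 h at 5 µM, then stained with acridine orange (5 µg/ml) for 1 min at room temperature, washed twice with PBS, and acidic vesicles viewed by fluorescence microscopy (200×).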

A549 [5] = assay: Induction of autophagy in human A549 cells assessed as upregulation of LC3-2 protein expression at 5 uM after 48 hrs by Western blot analysis; format: functional, cell-based
Procedure, shortened: (§3)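 Cells treated 48 h at 5 µM, washed with ice-cold PBS, lysed, protein quantified by Bradford; SDS electrophoresis, PVDF transfer, blocking in 5% milk/PBST; probed overnight at 4 °C with rabbit anti-human LC3b and GAPDH antibodies, HRP secondaries, film detection; LC3-II band density normalised to loading control.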

A549 [6] = assay: Cell cycle arrest in human A549 cells assessed as accumulation at G1 phase at 5 uM after 48 hrs by propidium iodide staining-based flow cytometric analysis (reference value: 50.70%); format: functional
A549 [7] = assay: Cell cycle arrest in human A549 cells assessed as accumulation at G2 phase at 5 uM after 48 hrs by propidium iodide staining-based flow cytometric analysis (reference value: 9.63%); format: functional
A549 [8] = assay: Cell cycle arrest in human A549 cells assessed as accumulation at S phase at 5 uM after 48 hrs by propidium iodide staining-based flow cytometric analysis (reference value: 39.68%); format: functional
A549 [9] = assay: Induction of apoptosis in human A549 cells assessed as chromatin condensation at 5 uM measured at 48 hrs by Hoechst 33258 staining-based fluorescence microscopic analysis; format: functional, cell-based
Procedure, shortened: (§4)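 After 48 h with 5 µM compound or 0.1% DMSO, A549 cells in 24-well plates stained with 10 µg/ml Hoechst 33258 for 30 min at 37 °C, washed twice with PBS, and nuclei examined by fluorescence microscopy for chromatin condensation and apoptotic bodies.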

A549 [10] = assay: Induction of apoptosis in human A549 cells assessed as increase in apoptotic bodies formation at 5 uM measured at 48 hrs by Hoechst 33258 staining-based fluorescence microscopic analysis; format: functional, cell-based; procedure, shortened: as §4
A549 [11] = assay: Induction of necrosis in human A549 cells at 10 uM after 48 hrs by LDH release assay; format: functional, cell-based
Procedure, shortened: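 LDH level measured in A549 cells after 48 h with 10 µM compound or untreated control, using a commercial kit per manufacturer's instructions; mean ± SE, n = 3.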

A549 [12] = assay: Cytotoxicity against human A549 cells assessed as inhibition of cell viability at 10 uM after 48 hrs by SRB assay relative to control; format: functional; procedure, shortened: as §2
A549 [13] = assay: Induction of autophagy in human A549 cells assessed as effect on LC3-2 protein expression at 5 uM after 48 hrs by Western blot analysis; format: functional, cell-based; procedure, shortened: as §3

SMILES | Activity (A549 [1]) | Activity (A549 [2]) | growth inhibition (GI) (A549 [3]) | IC50 (A549 [3]) [µM] | Activity (A549 [4]) | Activity (A549 [5]) | Activity (A549 [6]) [%] | Activity (A549 [7]) [%] | Activity (A549 [8]) [%] | Activity (A549 [9]) | Activity (A549 [10]) | Activity (A549 [11]) | Activity (A549 [12]) [%] | Activity (A549 [13])
COc1ccc(/C=C/C(=O)c2ccc3c(c2)NC(=O)CO3)c(OC)c1 | inactive | Active | Dose-dependent effect | 6.49 | Active | Active | 57.92 | 11.5 | 30.59 | inactive | inactive | inactive |  | 
O=c1[nH]cc(F)c(=O)[nH]1 [FLUOROURACIL] |  |  |  | 0.98 |  |  |  |  |  |  |  |  |  | 
COc1cc(/C=C/C(=O)c2ccc3c(c2)NC(=O)CO3)cc(OC)c1 | inactive | Active | Dose-dependent effect | 3.29 | Active | Active | 75.46 | 15.29 | 9.25 | inactive | inactive | inactive | 24 | 
O=C1COc2ccc(C(=O)/C=C/c3ccc4ccccc4c3)cc2N1 | inactive |  |  |  |  |  |  |  |  |  |  |  |  | 
O=C1COc2ccc(C(=O)/C=C/c3ccc(OCc4ccccc4)cc3)cc2N1 | inactive |  |  |  |  |  |  |  |  |  |  |  |  | 
O=C1COc2ccc(C(=O)/C=C/c3ccccc3)cc2N1 | inactive | Active | Dose-dependent effect | 5.46 | inactive | inactive | 55.27 | 12.66 | 32.08 | inactive | inactive | inactive |  | 
O=C1COc2ccc(C(=O)/C=C/c3ccc4c(c3)OCO4)cc2N1 | inactive | Active | Dose-dependent effect | 16.3 | inactive |  | 63.37 | 10.33 | 26.3 | inactive | inactive | inactive |  | inactive
O=C1COc2ccc(C(=O)/C=C/c3ccc(Cl)cc3)cc2N1 | inactive |  |  |  |  |  |  |  |  |  |  |  |  | 
